Key:
Type in all cases: functional, cell-based
HepG2 [1] = experiment: Cytotoxicity against human HepG2 cells assessed as LDH release after 48 hrs by microplate reader method
How it was run: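 Hep G2 cells in DMEM/10% FCS, seeded 2×10^4/well, switched to serum-free after 48 h at ~80% confluence. After 24 h, compound added at 10 nM–50 µM (1 mM methanol stock) for 48 h. Cells lysed on ice with 1% Triton X-100 Tris buffer. Lysate and medium LDH read kinetically as NADH loss ([…], 10 mM pyruvate, HEPES pH 7.0) at 340 nm over 60 min at 37 °C. Released vs total LDH normalized to positive and negative controls. n = 9.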

HepG2 [2] = experiment: Cytotoxicity against human HepG2 cells after 48 hrs by WST8 assay; details: for IC50: HepG2, 48 h
How it was run: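 Hep G2 cells grown in DMEM + 10% FCS (37 °C, 8.5% CO2), seeded 4×10^3/well for 48 h, then 24 h serum-free at ~80% confluence. Compound from 1 mM methanol stock, 10 nM–50 µM, 48 h, serum-free; solvent controls. Then WST-8 for 1 h at 37 °C, absorbance 450 nm, normalized to untreated control. Triplicate, three independent passages (n = 9).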

HepG2 [3] = experiment: Induction of apoptosis in human HepG2 cells assessed as caspase 3 activation after 24 hrs by fluorescence assay; details: HepG2, 24 h
How it was run: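 Hep G2 cells seeded 2×10^4/well and made serum-free as for the other assays. Compound given at 10 nM–50 µM (1 mM methanol stock) for 24 h. Lysed on ice in 0.1% Triton X-100 buffer, pH 7.5, then centrifuged. Supernatant incubated 1 h at 37 °C with 8 µM DEVD-AFC in PIPES/CHAPS/DTT buffer. AFC fluorescence (ex 400/em 505 nm) quantified against an AFC standard and normalized to BCA protein. n = 9.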

SMILES	Activity (HepG2 [1])	Activity (HepG2 [2])	IC50 (HepG2 [2])	EC50 (HepG2 [3])
C[C@@H]1Cc2c(Cl)cc(C(=O)N[C@H](Cc3ccccc3)C(=O)O)c(O)c2C(=O)O1 [3R14R-OCHRATOXIN A]	Dose-dependent effect	Dose-dependent effect	3200 nM	> 10000 nM
C[C@@H]1Cc2c(Cl)cc(C(=O)N[C@@H](Cc3ccccc3)C(=O)O)c(O)c2C(=O)O1 [3R14S-OCHRATOXIN A]	Dose-dependent effect	Dose-dependent effect	300 nM	60 nM
C[C@H]1Cc2c(Cl)cc(C(=O)N[C@H](Cc3ccccc3)C(=O)O)c(O)c2C(=O)O1 [3S14R-OCHRATOXIN A]	Dose-dependent effect	Dose-dependent effect	5000 nM	3800 nM
C[C@H]1Cc2c(Cl)cc(C(=O)N[C@@H](Cc3ccccc3)C(=O)O)c(O)c2C(=O)O1 [3S14S-OCHRATOXIN A]	Dose-dependent effect	Dose-dependent effect	400 nM	80 nM

— ChEMBL document CHEMBL1157670, “Total synthesis and cytotoxicity evaluation of all ochratoxin A stereoisomers” (Bioorg Med Chem, 2010)
